According to ChEMBL document CHEMBL1165950, “Design and synthesis of new potent anticancer pyrazoles with high FLT3 kinase inhibitory selectivity” (Bioorg Med Chem, 2010):

Legend:
Format in all cases: functional
U-251 = assay: Cytotoxicity against human U251 cells assessed as cell growth at 10 uM; details: read-out: Activity
Method in brief: (§1)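 NCI-60 screen: cells grown in RPMI 1640 with 5% FBS and 2 mM L-glutamine, plated at 5000–40,000 cells/well according to doubling time, and preincubated 24 h at 37 °C, 5% CO2. The single 10 µM dose (DMSO stock) was added, then incubated 48 h. Cells were TCA-fixed and stained with 0.4% SRB, read at 515 nm, and growth % calculated against time-zero and control plates.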

NCI-H460 = assay: Cytotoxicity against human NCI-H460 cells assessed as cell growth at 10 uM; details: read-out: Activity; method in brief: as §1
SR = assay: Cytotoxicity against human SR cells assessed as cell growth at 10 uM; details: read-out: Activity; method in brief: as §1
OVCAR-5 = assay: Cytotoxicity against human OVCAR5 cells assessed as cell growth at 10 uM; details: read-out: Activity; method in brief: as §1
HOP-62 = assay: Cytotoxicity against human HOP62 cells assessed as cell growth at 10 uM; details: read-out: Activity
Method in brief: (§2)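 Single-dose NCI-60 screen at 10 µM. Cells were grown in RPMI 1640 with 5% FBS and 2 mM L-glutamine, then treated for 48 h at 37 °C. Protein was measured by SRB staining with absorbance at 515 nm. Percentage growth was recorded, and inhibition percentage was calculated as 100 minus growth percentage.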

MDA-MB-468 = assay: Cytotoxicity against human MDA-MB-468 cells assessed as cell growth at 10 uM; details: read-out: Activity; method in brief: as §1
OVCAR-8 = assay: Cytotoxicity against human OVCAR8 cells assessed as cell growth at 10 uM; details: read-out: Activity; method in brief: as §1
RXF 393 = assay: Cytotoxicity against human RXF393 cells assessed as cell growth at 10 uM; details: read-out: Activity; method in brief: as §1
NCI-H23 = assay: Cytotoxicity against human NCI-H23 cells assessed as cell growth at 10 uM; details: read-out: Activity; method in brief: as §1
SNB-75 = assay: Cytotoxicity against human SNB75 cells assessed as cell growth at 10 uM; details: read-out: Activity; method in brief: as §1
T47D = assay: Cytotoxicity against human T47D cells assessed as cell growth at 10 uM; details: read-out: Activity; method in brief: as §1
IGROV-1 = assay: Cytotoxicity against human IGROV1 cells assessed as cell growth at 10 uM; details: read-out: Activity; method in brief: as §2
SK-OV-3 = assay: Cytotoxicity against human SKOV3 cells assessed as cell growth at 10 uM; details: read-out: Activity; method in brief: as §1
SK-MEL-5 = assay: Cytotoxicity against human SK-MEL-5 cells assessed as cell growth at 10 uM; details: read-out: Activity; method in brief: as §1
Malme-3M = assay: Cytotoxicity against human MALME-3M cells assessed as cell growth at 10 uM; details: read-out: Activity; method in brief: as §1
A498 = assay: Cytotoxicity against human A498 cells assessed as cell growth at 10 uM; details: read-out: Activity; method in brief: as §2
UO-31 = assay: Cytotoxicity against human UO31 cells assessed as cell growth at 10 uM; details: read-out: Activity; method in brief: as §1
SN12C = assay: Cytotoxicity against human SN12C cells assessed as cell growth at 10 uM; details: read-out: Activity; method in brief: as §1
HOP-92 = assay: Cytotoxicity against human HOP92 cells assessed as cell growth at 10 uM; details: read-out: Activity; method in brief: as §2
NCI-H522 = assay: Cytotoxicity against human NCI-H522 cells assessed as cell growth at 10 uM; details: read-out: Activity; method in brief: as §1
SK-MEL-2 = assay: Cytotoxicity against human SK-MEL-2 cells assessed as cell growth at 10 uM; details: read-out: Activity; method in brief: as §1
SF-539 = assay: Cytotoxicity against human SF539 cells assessed as cell growth at 10 uM; details: read-out: Activity; method in brief: as §1
LOX IMVI = assay: Cytotoxicity against human LOXIMVI cells assessed as cell growth at 10 uM; details: read-out: Activity; method in brief: as §1
SF-295 = assay: Cytotoxicity against human SF295 cells assessed as cell growth at 10 uM; details: read-out: Activity; method in brief: as §1
NCI-H322M = assay: Cytotoxicity against human NCI-H322M cells assessed as cell growth at 10 uM; details: read-out: Activity; method in brief: as §1
HCC 2998 = assay: Cytotoxicity against human HCC2998 cells assessed as cell growth at 10 uM; details: read-out: Activity; method in brief: as §2
UACC-62 = assay: Cytotoxicity against human UACC62 cells assessed as cell growth at 10 uM; details: read-out: Activity; method in brief: as §1
TK-10 = assay: Cytotoxicity against human TK10 cells assessed as cell growth at 10 uM; details: read-out: Activity; method in brief: as §1
NCI/ADR-RES = assay: Cytotoxicity against human NCI/ADR-RES cells assessed as cell growth at 10 uM; details: read-out: Activity; method in brief: as §1
[1] = Growth inhibition of human NCI60 cells at 10 uM after 48 hrs by sulforhodamine B assay relative to control; details: NCI60, 48 h, read-out: GI
Method in brief: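 Single-dose NCI screen at 10 µM across the 60-line panel, 48 h exposure at 37 °C after a 24 h preincubation. Adherent cells were fixed with cold TCA and stained with 0.4% SRB, and absorbance was read at 515 nm. Inhibition % was taken as 100 minus growth %, and the mean across all lines was reported.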

NCI-H226 = assay: Cytotoxicity against human NCI-H226 cells assessed as cell growth at 10 uM; details: read-out: Activity; method in brief: as §1

## Cc1cc(O)cc(-c2nn(CC#N)cc2-c2ccnc(-c3ccccc3)c2)c1
U-251
  growth at 10 µM: 87.4%
NCI-H460
  growth at 10 µM: 93.3%
SR
  growth at 10 µM: 80.3%
OVCAR-5
  growth at 10 µM: 93.2%
HOP-62
  growth at 10 µM: 92.7%
MDA-MB-468
  growth at 10 µM: 61.8%
OVCAR-8
  growth at 10 µM: 70.2%
RXF 393
  growth at 10 µM: 151%
NCI-H23
  growth at 10 µM: 93.5%
SNB-75
  growth at 10 µM: 43.2%
T47D
  growth at 10 µM: 59.2%
IGROV-1
  growth at 10 µM: 72%
SK-OV-3
  growth at 10 µM: 84.6%
SK-MEL-5
  growth at 10 µM: 75.4%
Malme-3M
  growth at 10 µM: 133%
A498
  growth at 10 µM: 84.3%
UO-31
  growth at 10 µM: 64.5%
SN12C
  growth at 10 µM: 77.6%
HOP-92
  growth at 10 µM: 57.3%
NCI-H522
  growth at 10 µM: 57.2%
SK-MEL-2
  growth at 10 µM: 86.1%
SF-539
  growth at 10 µM: 83.5%
LOX IMVI
  growth at 10 µM: 95.6%
SF-295
  growth at 10 µM: 99.2%
NCI-H322M
  growth at 10 µM: 116%
HCC 2998
  growth at 10 µM: 89.2%
UACC-62
  growth at 10 µM: 59.8%
TK-10
  growth at 10 µM: 84.2%
NCI/ADR-RES
  growth at 10 µM: 66.7%
[1]
  inhibition of growth at 10 µM: 16.4%
NCI-H226
  growth at 10 µM: 77.7%
